In general, MIC refers to the least concentration at which growth counts as inhibited. Low values mean inhibition by little substance, high ones a need for much substance.

We go through four substances from paper PMC10884804 (Food Chemistry: X, 2024).

Ends that are not written are not given here. * marks the point of attachment. Dodecyl = CCCCCCCCCCCC*; Octyl = CCCCCCCC*

Data set [1] relates to Pseudomonas. As to the kind of experiment: MIC by two-fold serial dilution. It counts as cell-based. The following applies: for MIC: two-fold serial dilution, at least three repeats.
The test system of data set [2] is Shewanella. Nature of the data set: MIC by two-fold serial dilution. Format: cell-based. The conditions noted are these: for MIC: two-fold serial dilution, at least three repeats.
Data set [3] is described as follows: Self-assembly morphology by TEM. Format: physicochemical. The following applies: aqueous solution, 1 mM.
The nature of data set [4]: Circular dichroism secondary structure. The conditions noted are these: aqueous solution, 190–270 nm. It counts as physicochemical. The method, boiled down: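 The test compound was dissolved in sterile PBS and in 2.5 % SDS buffer (a membrane-mimetic hydrophobic environment), then filtered through 0.22 µm. Spectra were scanned at 190-270 nm with 1 nm bandwidth and 0.5 s interval in a 0.1 cm cuvette. Ellipticity (mdeg) was converted to molar residue ellipticity using residue number, peptide concentration and path length.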
In general terms: CD spectra are sensitive to the conformation of chiral molecules.

The test system of data set [5] is Pseudomonas. As to the kind of experiment: Cell wall permeability. The conditions noted are these: peptide at MIC, 37℃, 4 h. It counts as cell-based. In a few lines: (§1)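 Bacteria from a national culture collection were incubated with the test compound at the MIC (the control received an equal volume of sterile water) at 37°C for 4 h. Samples were centrifuged at 4°C and 5000 x g for 10 min, and alkaline phosphatase (AKP) was measured in the supernatant. Each experiment was done at least three times, reported as mean ± SD.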

Data set [6] concerns Shewanella. Nature of the data set: Cell wall permeability. The following applies: peptide at MIC, 37℃, 4 h. Format: cell-based. In a few lines: as §1
Data set [7] relates to Pseudomonas. As to the kind of experiment: Cell membrane permeability, PI/FDA flow cytometry. Format: cell-based. The conditions noted are these: peptide at MIC, 37℃, 1 h, sum of Q1 and Q2. For orientation: A flow cytometer gives signals particle by particle.
Data set [8] deals with Shewanella. As to the kind of experiment: Cell membrane permeability, PI/FDA flow cytometry. Format: cell-based. The following applies: peptide at MIC, 37℃, 1 h; for bacteria distributed in Q1 and Q2 regions (disturbed membranes): Shewanella, sum of Q1 and Q2.
Data set [9] relates to Pseudomonas. As to the kind of experiment: Ultrastructural observation of treated bacteria. Format: cell-based. The conditions noted are these: cells treated with peptide.

Take APATPAAPALLPLWLL [AP-16]: the “antibacterial activity (in words)” value in [1] (bacterial survival rate, S.2) is “no significant antibacterial activity”; in [2] (bacterial survival rate, S.2), “no significant antibacterial activity”. Moreover, the self-assembly morphology entry in [3] was “did not exhibit an evident self-assembly morphology”. The secondary structure entry in data set [4] is reported as “randomly curled structure”.

As for AKATKAAKALLKLWLL [AL-16], the MIC was determined as 16 µM in data set [1] and 128 µM in [2].

As for “C8-AL-16: AL-16 with alkyl chain (C8) attached to the N-terminus (Octyl-AKATKAAKALLKLWLL)”, the MIC in data set [1] and in data set [2] was 4 µM in each case. Further, the “cell wall permeability (AKP leakage)” value in data set [5] and in [6] was “significantly enhanced” each time. Also, the “bacteria distributed in Q1 and Q2 regions (disturbed membranes)” value in data set [7] and in data set [8] was greater than 98% throughout. The “bacteria in Q1 region (PI-positive, FDA-negative)” value in data set [8] (Shewanella (Fig. 4D), flow cytometry) was found to be 38.80%. The “morphological changes of bacterial cells (TEM)” value in data set [9] was “disrupted by lysis, and the contents leaked, resulting in serious damage”. Moreover, in data set [3], the self-assembly morphology result is given as “nanospheres in the form of micelles”. In addition, the secondary structure entry in data set [4] is listed as “β-folded structure”.

Take “C12-AL-16: AL-16 with alkyl chain (C12) attached to the N-terminus (Dodecyl-AKATKAAKALLKLWLL)”: the MIC in data set [1] and in data set [2] was 4 µM in each case. For the same substance, the “bacteria distributed in Q1 and Q2 regions (disturbed membranes)” value in data set [7] and in [8] was greater than 98% throughout. The “morphological changes of bacterial cells (TEM)” value in [9] is on record as “bacterial contents were lost; however, the basic membrane structure was maintained”. The self-assembly morphology entry in data set [3] is given as “nanospheres in the form of micelles”. The secondary structure result in [4] is “α-helix”.
